≈ marks a conversion by molar mass, not a printed value. Values belong to the compound of their own block, whether it stands above or below them.
What was measured:
[1] = Kinetic solubility study of SNMSDs and EDR in SIF pH 6.8; assay type: physicochemical
[2] = In vitro dissolution study; assay type: physicochemical
Method in brief: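 USP type II (paddle) apparatus at 37°C and 50 rpm, with 900 mL of SGF (pH 1.2) or SIF (pH 6.8). Samples were taken at 5, 15, 30, 45, 60, 90 and 120 min, with media replaced, then passed through a 0.45 µm filter and diluted with mobile phase as needed. They were quantified by HPLC-UV at 240 nm (water:methanol:acetic acid 100:100:1, 1 mL/min). Release data were fitted to zero-order, first-order, Higuchi, Hixson–Crowell and Korsmeyer–Peppas models. f1 and f2 were calculated comparing the unformulated and formulated drug profiles.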

[3] = pH 8–10; cited from earlier work
[4] = cited from earlier work
[5] = test system: P-glycoprotein (Pgp); details: cited from earlier work
[6] = test system: UGT enzymes; details: cited from earlier work
[7] = Solubility of EDR, PM and NEF in simulated body fluids and water
[8] = test system: glucuronidation of EDR in rat liver microsomes; assay: Microsomal incubation assay of EDR glucuronidation; assay type: in vitro ADME; details: SOL 1%
[9] = Miscibility study: solubility of EDR in polymeric carrier solutions; details: 10% (w/v) polymer in water
[10] = dissolution profiles in SGF vs SIF

solubility [1]: 2290 ± 320 µg/mL (≈ 13.1 mM)
release kinetic model followed ([2]; SGF): Hixson–Crowell
release kinetics: First order ([2]; SGF): 0.834
release kinetics: Higuchi matrix ([2]; SGF): 0.8501
release kinetics: Hixson–Crowell ([2]; SGF): 0.9216
release kinetics: Korsmeyer–Peppas ([2]; SGF): 0.8636
release kinetics: Zero order ([2]; SGF): 0.6077
release / dissolution in SGF ([2]; SGF (pH 1.2), within 15 min): 100%
release kinetic model followed ([2]; SIF): Korsmeyer–Peppas
release kinetics: First order ([2]; SIF): 0.9609
release kinetics: Higuchi matrix ([2]; SIF): 0.97
release kinetics: Hixson–Crowell ([2]; SIF): 0.9718
release kinetics: Korsmeyer–Peppas ([2]; SIF): 0.9895
release kinetics: Zero order ([2]; SIF): 0.7947
release mechanism ([2]; SIF): anomalous transport (non-Fickian)
release in SIF ([2]; SIF (pH 6.8), in 120 min): 85%
f1 value (dissimilarity factor) [2, 10]: 26
f2 value (similarity factor) [2, 10]: 14
dissolution ([2]; within 15 min in the 900 mL of dissolution media): 100%
solubility in SGF (pH 1.2) compared to solubility in water ([7]; SGF pH 1.2): 4.46 fold
solubility in SIF compared to solubility in water ([7]; SIF pH 6.8 and 7.4): insignificant difference
Compound: CC1=NN(c2ccccc2)C(=O)C1 [EDR, 3-methyl-1-phenyl-2-pyrazolin-5-one]
degradation at alkaline conditions [3]: dramatic degradation
solubility in SGF [4]: 8260 ± 1420 µg/mL (≈ 47.4 mM)
substrate of P-glycoprotein (Pgp) [5]: substrate
substrate of UGT enzymes [6]: substrate

inhibitory effect on glucuronidation of EDR [8]: 37.56%
Compound: CC1(C)C2CCC1(C)C(O)C2 (stereo not drawn) [borneol]

improvement in the aqueous solubility of EDR [9]: 3.49 fold
Compound: hydroxypropyl-β-cyclodextrin [HP-β-CD]

— PMC6038876 (Drug Design, Development and Therapy, 2018)
